{"source": "PubChem BioAssay AID2520", "about": "(Sanford-Burnham Center for Chemical Genomics, 2010)", "note": "About 350 (0.11%) of roughly 330,000 compounds were called active. This is one part of a sample in which actives are shown more often than they occur. A number with no mark means an inactive call.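 Rule for the calls: active = activation more than six SD over the plate average, tested at 20 µM; inactive = the rest.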"}
{"biological_target": "Apelin receptor (Homo sapiens) (UniProt P35414)", "sequence (P35414 whole entry, looked up)": "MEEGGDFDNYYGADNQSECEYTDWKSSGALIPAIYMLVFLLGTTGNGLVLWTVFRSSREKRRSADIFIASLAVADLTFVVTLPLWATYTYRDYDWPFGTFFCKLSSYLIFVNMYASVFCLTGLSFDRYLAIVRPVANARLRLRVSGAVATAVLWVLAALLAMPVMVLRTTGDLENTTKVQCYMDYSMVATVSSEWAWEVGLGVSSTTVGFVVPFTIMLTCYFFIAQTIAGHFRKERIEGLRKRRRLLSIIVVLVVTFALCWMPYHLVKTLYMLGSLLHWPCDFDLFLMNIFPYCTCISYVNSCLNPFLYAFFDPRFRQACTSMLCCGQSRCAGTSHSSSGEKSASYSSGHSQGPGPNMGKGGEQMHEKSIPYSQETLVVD", "test": "APJ activation via beta-arrestin recruitment – CHO-K1 cells, PathHunter beta-arrestin, luminescence, primary screen (AID 2520)", "conditions": "at 20 µM, active compounds read high, 0% DMSO wells, 100% apelin", "how_it_was_run": "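Test system – PathHunter CHO-K1 APJ (AGTRL-1) beta-arrestin reporter cells · Input – 1000 cells/well · Compound – single test compound dose, 20 µM final, 1% DMSO · Times – compound stimulation 90 min at 25 °C, detection 60 min · Technique – beta-gal luminescence · Read-out basis – APJ–arrestin association signal · Control set – negative DMSO alone, positive Apelin-13 at 10 nM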"}
{"smiles": "CCOC(=O)CSc1nnc(NC(=O)C2CC(=O)N(c3ccc(F)cc3)C2)s1", "note": "(configuration not stated)", "activation": "-4.52%"}
{"smiles": "O=C(NC1CCCC1)C(NS(=O)(=O)c1ccc(Br)s1)c1ccccc1", "note": "(configuration not stated)", "activation": "1.83%"}
{"smiles": "CC1(C(=O)NNC(=S)NCC2CCCO2)CC1(Cl)Cl", "note": "(configuration not stated)", "activation": "-1.22%"}
{"smiles": "COc1ccc(NC(=O)CSc2nncc(=O)n2N)cc1OC", "activation": "-6.25%"}
{"smiles": "O=Cc1ccc(OCc2cn3ccccc3n2)cc1", "activation": "-1.42%"}
{"smiles": "CC1=C/C(=N\\OS(=O)(=O)c2ccccc2)C=CC1=O", "activation": "40.6% (active)"}
{"smiles": "CCCn1c(=S)[nH]c2ccc(C(F)(F)F)cc21", "activation": "0.385%"}
{"smiles": "CCCc1ccc(OCc2ccc(C(=O)N/N=C/c3cccc([N+](=O)[O-])c3)o2)c(OC)c1", "activation": "47.7% (active)"}
{"smiles": "CN(C)c1ccc(C(CC(=O)O)C(=O)O)cc1", "note": "(configuration not stated)", "activation": "-1.37%"}
{"smiles": "CN(c1ccccc1)S(=O)(=O)c1ccc(Cl)c(C(=O)OCC(=O)N2CCOCC2)c1", "activation": "-4.02%"}
{"smiles": "Cc1ccc2c(c1)NCC(C(=O)NC1CCC(C)CC1)O2", "note": "(configuration not stated)", "activation": "-1.38%"}
{"smiles": "COCC(=O)Nc1cc(C(=O)OC)cc(C(=O)OC)c1", "activation": "-0.719%"}
{"smiles": "O=C(Nc1ccc(Cl)cc1)c1cc2nc(C3CC3)cc(C(F)(F)F)n2n1", "activation": "-4.3%"}
{"smiles": "COc1cc2c(cc1OC)C(=O)NCC(C)(C)O2", "activation": "-0.328%"}
{"smiles": "CCN1CCN(C(C(=O)NC2CCCC2)c2cc3c(cc2[N+](=O)[O-])OCO3)CC1", "note": "(configuration not stated)", "activation": "9.21%"}
{"smiles": "Cn1c(CC(=O)Nc2ccc(F)cc2)nnc1SCC(=O)NC1CCCCC1", "activation": "-3.67%"}
{"smiles": "COc1cccc(OC)c1CN(C)C(=O)c1cnccc1C(F)(F)F", "activation": "-2.03%"}
{"smiles": "O=C(O)Cc1ccc(NC(=O)C2CCCCC2C(=O)O)cc1", "note": "(configuration not stated)", "activation": "-3.2%"}
{"smiles": "O=[N+]([O-])c1cc(Cl)cc(/C=N/NC(=S)Nc2cc(S(=O)(=O)N3CCOCC3)ccc2Cl)c1O", "activation": "-5.98%"}
{"smiles": "COc1cc(C(=O)Nc2cc(C(F)(F)F)ccc2N2CCOCC2)ccc1O", "activation": "-3.45%"}
{"smiles": "CC1=C(C/C=C(\\C)CCCC(C)CCCC(C)CCCC(C)C)C(=O)c2ccccc2C1=O", "note": "(configuration not stated)", "activation": "16.4%"}
{"smiles": "COc1cc(NC(=O)COC(=O)c2cc(S(=O)(=O)N3CCOCC3)ccc2F)cc(OC)c1", "activation": "-0.441%"}
{"smiles": "CC(=O)NCC(=O)N1CCC(n2nccc2NC(=O)CCCc2ccccc2)CC1", "activation": "-2.51%"}
{"smiles": "CC1=NN(C(=O)CCc2ccccc2O)C(O)(C(F)(F)F)C1", "note": "(configuration not stated)", "activation": "-2.46%"}
{"smiles": "CC(C)(C)C1CCC(=NNC(=O)c2ccc(Br)o2)CC1", "note": "(configuration not stated)", "activation": "-3.06%"}
{"smiles": "CC(=O)N1CCCc2cc(S(=O)(=O)N3CCCC(C(=O)NCc4ccc(Cl)cc4)C3)ccc21", "note": "(configuration not stated)", "activation": "-0.0955%"}
{"smiles": "CCCCCCCCCCCCC(NC(C)=O)(C(=O)OCC)C(=O)OCC", "activation": "-3.1%"}
{"smiles": "Cc1cccc(NC(=O)c2sc3nc(N4CCOCC4)c4c(c3c2N)CCCC4)c1", "activation": "-11.8%"}
{"smiles": "CCOc1cc2[nH]c(=S)n(CCN3CCCCC3C)c(=O)c2cc1OCC", "note": "(configuration not stated)", "activation": "7.97%"}
{"smiles": "Cc1cc(NS(=O)(=O)c2ccc(NC(=O)c3cccnc3)cc2)nc(C)n1", "activation": "1.41%"}
{"smiles": "O=C(c1cnn2ccccc12)N1CCc2ccccc21", "activation": "-0.0654%"}
{"smiles": "COc1cccc(CSc2nc3nc(C)cc(C)n3n2)c1", "activation": "-1.45%"}
